Measurements as given in ChEMBL document CHEMBL2417545, “6-methoxy-7-benzofuranoxy and 6-methoxy-7-indolyloxy analogues of 2-[2-(2,6-Dimethoxyphenoxy)ethyl]aminomethyl-1,4-benzodioxane (WB4101):1 discovery of a potent and selective α1D-adrenoceptor antagonist” (J Med Chem, 2013).

Assays:
[1] = species: Cavia porcellus; test: Inverse agonist activity at alpha-1 receptor in guinea pig thoracic aorta assessed as inhibition of calcium-induced increase in resting tension at 10 nM relative to control; format: tissue-based
How it was run: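 Guinea pig thoracic aortic strips in Krebs at 37 °C, equilibrated 1 h at 1 g tension, then given (−)-noradrenaline 1 μM. Internal Ca²⁺ stores were depleted by repeated agonist in Ca²⁺-free Krebs with 0.1 mM EDTA. After 30 min with antagonist at 10 nM, 1.8 mM Ca²⁺ was added. Read-out: % decrease of Ca²⁺-induced increase in resting tension versus no-agent reference.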

[2] = target: T1, 5-hydroxytryptamine receptor 1A (Rattus norvegicus, UniProt P19327); test: Displacement of [3H]-8-OHDPAT from 5-HT1A receptor in rat hippocampal membranes after 30 mins; format: cell membranes, Hippocampus, Membrane
T1 sequence (P19327 whole entry): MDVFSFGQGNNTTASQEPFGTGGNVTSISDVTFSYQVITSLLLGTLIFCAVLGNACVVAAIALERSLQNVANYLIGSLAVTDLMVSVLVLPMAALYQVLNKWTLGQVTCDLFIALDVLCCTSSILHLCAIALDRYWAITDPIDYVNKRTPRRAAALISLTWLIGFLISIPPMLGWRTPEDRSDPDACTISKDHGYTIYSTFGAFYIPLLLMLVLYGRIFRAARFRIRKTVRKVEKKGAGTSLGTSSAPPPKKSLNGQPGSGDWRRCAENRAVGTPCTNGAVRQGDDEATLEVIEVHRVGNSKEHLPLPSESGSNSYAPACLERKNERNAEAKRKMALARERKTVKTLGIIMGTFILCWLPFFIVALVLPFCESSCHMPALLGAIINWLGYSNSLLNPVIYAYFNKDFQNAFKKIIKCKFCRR

[3] = target: T2, Alpha-1B adrenergic receptor (Rattus norvegicus, UniProt P15823); test: Antagonist activity at alpha-1B adrenoreceptor in Sprague-Dawley rat spleen assessed as inhibition of phenylephrine-induced tissue contraction after 30 mins by Schild plot analysis; settings: read-out: pA2 (converted)
T2 sequence (P15823 whole entry): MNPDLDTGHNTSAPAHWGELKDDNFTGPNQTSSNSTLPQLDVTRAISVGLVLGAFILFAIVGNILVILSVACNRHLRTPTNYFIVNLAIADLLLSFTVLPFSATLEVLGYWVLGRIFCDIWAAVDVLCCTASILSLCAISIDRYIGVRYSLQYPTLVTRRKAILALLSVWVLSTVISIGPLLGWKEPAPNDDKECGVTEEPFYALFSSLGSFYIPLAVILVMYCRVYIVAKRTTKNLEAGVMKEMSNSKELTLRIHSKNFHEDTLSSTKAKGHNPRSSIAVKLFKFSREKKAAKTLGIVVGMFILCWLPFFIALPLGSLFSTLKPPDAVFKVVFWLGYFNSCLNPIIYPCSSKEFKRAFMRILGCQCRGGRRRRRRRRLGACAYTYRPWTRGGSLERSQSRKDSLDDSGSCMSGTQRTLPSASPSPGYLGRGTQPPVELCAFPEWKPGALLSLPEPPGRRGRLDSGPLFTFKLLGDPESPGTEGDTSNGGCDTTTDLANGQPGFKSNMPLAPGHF
How it was run: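 Spleen from 250−300 g rats in gassed physiological salt solution with desipramine 0.01 μM and propranolol 1 μM. Isometric cumulative phenylephrine curves were run at 30 min intervals, the first discarded and the second taken as control, then a new curve after 30 min antagonist equilibration. pA₂ from Schild plot, at least three antagonist concentrations, each tested 3−5 times.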

[4] = target: T3, Alpha-1B adrenergic receptor (Homo sapiens, UniProt P35368); test: Displacement of [3H]prazosin from human alpha-1B adrenoreceptor expressed in CHO cells after 30 mins; format: cell-based
T3 sequence (P35368 whole entry): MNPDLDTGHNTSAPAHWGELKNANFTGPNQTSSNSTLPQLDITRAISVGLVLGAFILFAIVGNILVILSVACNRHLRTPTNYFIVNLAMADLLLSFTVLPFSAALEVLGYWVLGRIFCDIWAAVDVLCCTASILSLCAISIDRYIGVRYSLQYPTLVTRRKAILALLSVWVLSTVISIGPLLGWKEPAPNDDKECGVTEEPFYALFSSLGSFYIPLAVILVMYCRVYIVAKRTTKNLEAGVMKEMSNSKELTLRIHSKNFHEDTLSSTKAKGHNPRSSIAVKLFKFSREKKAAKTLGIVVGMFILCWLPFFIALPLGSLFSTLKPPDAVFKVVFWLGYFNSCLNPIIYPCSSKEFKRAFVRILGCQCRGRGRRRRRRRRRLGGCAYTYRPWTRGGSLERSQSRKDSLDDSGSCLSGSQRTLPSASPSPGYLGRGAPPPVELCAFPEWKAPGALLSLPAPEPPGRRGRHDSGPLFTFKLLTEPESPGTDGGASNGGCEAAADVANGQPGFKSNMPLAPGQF
How it was run: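 Membranes from CHO cells expressing each α₁-AR subtype, incubated 30 min at 25 °C in 50 mM Tris HCl pH 7.7 with 10 μM pargyline and 0.1% ascorbic acid, plus 0.5 nM [³H]prazosin and varying test compound concentrations. Nonspecific binding was defined with 1 μM prazosin.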

[5] = target: T4, Alpha-1D adrenergic receptor (Rattus norvegicus, UniProt P23944); test: Antagonist activity at alpha-1D adrenoreceptor in Sprague-Dawley rat thoracic aorta assessed as inhibition of noradrenaline-induced tissue contraction after 30 mins by Schild plot analysis; settings: read-out: pA2 (converted)
T4 sequence (P23944 whole entry): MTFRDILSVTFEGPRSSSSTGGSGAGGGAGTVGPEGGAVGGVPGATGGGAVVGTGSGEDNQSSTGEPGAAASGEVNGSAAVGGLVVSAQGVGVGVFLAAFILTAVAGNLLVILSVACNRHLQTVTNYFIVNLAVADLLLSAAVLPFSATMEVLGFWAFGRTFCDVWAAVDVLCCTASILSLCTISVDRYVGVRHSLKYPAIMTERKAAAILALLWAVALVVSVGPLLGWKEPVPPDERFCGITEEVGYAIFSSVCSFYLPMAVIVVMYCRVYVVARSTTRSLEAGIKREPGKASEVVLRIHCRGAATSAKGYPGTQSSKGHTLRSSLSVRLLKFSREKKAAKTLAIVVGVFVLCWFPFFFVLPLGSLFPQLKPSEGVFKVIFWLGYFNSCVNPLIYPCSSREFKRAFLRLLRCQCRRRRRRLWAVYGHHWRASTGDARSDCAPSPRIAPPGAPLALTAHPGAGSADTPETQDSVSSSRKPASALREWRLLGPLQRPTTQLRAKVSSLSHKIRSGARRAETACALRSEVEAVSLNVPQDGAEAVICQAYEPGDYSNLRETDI
How it was run: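 Endothelium-denuded helicoid aortic strips, about 1.5 cm, with denudation confirmed by absent acetylcholine relaxation. Strips were equilibrated ≥1 h at 1 g tension and cumulative (−)-noradrenaline curves recorded, the first two discarded and the third taken as control; a fourth followed 30 min antagonist equilibration. pA₂ from Schild plot, 3−5 repeats per concentration.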

Row | Compound | inhibition [1] [%] | Ki [2] [µM] | Kb [3] [µM] | Ki [4] [µM] | Kb [5] [µM]
1 | COc1ccc2ccoc2c1OCCNC[C@H]1COc2ccccc2O1.Cl | 0 | 0.00257 | 0.00209 | 0.0288 | 0.000977
2 | COc1ccc2c(c1OCCNC[C@H]1COc3ccccc3O1)OCC2.Cl | 0 | 0.0468 | 0.00324 | 0.0219 | 0.000263
3 | COc1ccc2c(c1OCCNC[C@H]1COc3ccccc3O1)NCC2.Cl.Cl | 100 | 0.11 | 0.000832 | 0.0355 | 0.0024
4 | COc1ccc2cc[nH]c2c1OCCNC[C@H]1COc2ccccc2O1 | 25 | 0.339 | 0.017 | 0.49 | 0.00302
